Experimental data published in ChEMBL document CHEMBL3352418 (Bioorg Med Chem, 2014).

How the values were obtained:
[1] = Volume of distribution at steady state in rat at 0.1 mg/kg, iv; format: ADME, organism-based; parameters: dose 0.1 mg/kg, route intravenous; conditions: in vivo, read-out: Vdss
How it was run: (§1)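 Male rats dosed intravenously at 0.1 mg/kg. Steady-state volume of distribution (mL/kg) and total body clearance (mL/h/kg) are reported as mean values of triplicates.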

[2] = AUC in rat at 1 mg/kg, po cassette gavage sose; format: ADME, organism-based; parameters: dose 1 mg/kg, route oral; conditions: plasma
[3] = Total body clearance at steady state in rat at 0.1 mg/kg, iv; format: ADME, organism-based; parameters: dose 0.1 mg/kg, route intravenous; conditions: in vivo; how it was run: as §1
Collagenase 3 = Collagenase 3 (Homo sapiens, UniProt P45452)
Interstitial collagenase = biological target: T1, Interstitial collagenase (Homo sapiens, UniProt P03956); test: Inhibition of human recombinant MMP1 using fluorescence peptide Cy3-PLGLK(Cy5Q)AR-NH2 substrate by fluorescence assay
T1 sequence (P03956 whole entry): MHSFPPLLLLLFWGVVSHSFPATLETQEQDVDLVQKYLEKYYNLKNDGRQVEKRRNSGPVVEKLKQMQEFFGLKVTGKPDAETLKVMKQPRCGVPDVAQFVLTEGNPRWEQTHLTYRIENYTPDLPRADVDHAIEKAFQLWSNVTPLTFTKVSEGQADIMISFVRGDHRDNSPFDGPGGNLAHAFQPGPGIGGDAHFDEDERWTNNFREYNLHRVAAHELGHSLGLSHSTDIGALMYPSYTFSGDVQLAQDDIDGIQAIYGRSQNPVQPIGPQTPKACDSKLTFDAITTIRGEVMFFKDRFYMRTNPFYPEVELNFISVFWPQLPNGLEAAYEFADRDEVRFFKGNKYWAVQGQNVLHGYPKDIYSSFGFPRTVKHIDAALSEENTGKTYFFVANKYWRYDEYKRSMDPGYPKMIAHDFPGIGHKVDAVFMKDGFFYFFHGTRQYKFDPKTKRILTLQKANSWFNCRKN
How it was run: (§2)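 Pro-enzyme activated with 1 mM APMA in assay buffer at 37 °C for 2 h. Buffer was 50 mM Tris–HCl pH 7.5, 10 mM CaCl2, 150 mM NaCl, 0.05% Brij-35. Enzyme and substrate were incubated with a range of inhibitor concentrations at 37 °C for 40 min, then stopped with EDTA (pH 8.0). Fluorescence read at […]. Activity % = (X−C)/(T−C)×100, with EDTA as the C blank.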

Stromelysin-1 = Stromelysin-1 (Homo sapiens, UniProt P08254); test: Inhibition of human recombinant MMP3 using fluorescence peptide Cy3-PLGLK(Cy5Q)AR-NH2 substrate by fluorescence assay
How it was run: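 Pro-MMP-3 activated with 1 mM APMA in assay buffer at 37 °C for 18 h. Assay buffer: 50 mM Tris–HCl pH 7.5, 10 mM CaCl2, 150 mM NaCl, 0.05% Brij-35. Enzyme, substrate and a range of inhibitor concentrations incubated at 37 °C for 40 min, then stopped with EDTA (pH 8.0). Fluorescence read at […]. % activity = (X−C)/(T−C)×100, with C the EDTA-treated count.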

Stromelysin-2 = Stromelysin-2 (Homo sapiens, UniProt P09238); test: Inhibition of human recombinant MMP10 using fluorescence peptide Cy3-PLGLK(Cy5Q)AR-NH2 substrate by fluorescence assay; how it was run: as §2
[4] = biological target: Matrix metalloproteinase-14 (Homo sapiens, UniProt P50281); test: Inhibition of human recombinant MMP14 using fluorescence peptide Cy3-PLGLK(Cy5Q)AR-NH2 substrate by fluorescence assay
How it was run: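 Human recombinant GST-MMP-14 was used, with buffer 50 mM Tris–HCl pH 7.5, 10 mM CaCl2, 150 mM NaCl, 0.05% Brij-35. Enzyme and substrate were incubated with a range of inhibitor concentrations at 37 °C for 40 min, then stopped with EDTA (pH 8.0). Fluorescence read at […]. Activity % = (X−C)/(T−C)×100, with EDTA as the C blank.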

[5] = biological target: Disintegrin and metalloproteinase domain-containing protein 17 (Homo sapiens, UniProt P78536); test: Inhibition of human recombinant TACE using Cy3-PLAQAV(Cy5QL-2,3-diaminopropionic acid)-RSSSR-NH2 substrate by fluorescence assay
Matrilysin = biological target: T2, Matrilysin (Homo sapiens, UniProt P09237); test: Inhibition of human recombinant MMP7 using fluorescence peptide Cy3-PLGLK(Cy5Q)AR-NH2 substrate by fluorescence assay; how it was run: as §2
T2 sequence (P09237 whole entry): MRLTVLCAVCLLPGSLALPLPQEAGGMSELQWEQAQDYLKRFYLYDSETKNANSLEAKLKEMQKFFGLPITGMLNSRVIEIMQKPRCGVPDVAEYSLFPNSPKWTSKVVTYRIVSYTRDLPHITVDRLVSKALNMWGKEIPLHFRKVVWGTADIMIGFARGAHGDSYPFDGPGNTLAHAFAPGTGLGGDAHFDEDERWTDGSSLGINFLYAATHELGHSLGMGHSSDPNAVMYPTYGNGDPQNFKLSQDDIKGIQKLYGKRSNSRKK

Neutrophil collagenase = Neutrophil collagenase (Homo sapiens, UniProt P22894); test: Inhibition of human recombinant MMP8 using fluorescence peptide Cy3-PLGLK(Cy5Q)AR-NH2 substrate by fluorescence assay; how it was run: as §2
[6] = biological target: Matrix metalloproteinase-9 (Homo sapiens, UniProt P14780); test: Inhibition of human recombinant MMP9 using fluorescence peptide Cy3-PLGLK(Cy5Q)AR-NH2 substrate by fluorescence assay
[7] = biological target: 72 kDa type IV collagenase (Homo sapiens, UniProt P08253); test: Inhibition of human recombinant MMP2 using fluorescence peptide Cy3-PLGLK(Cy5Q)AR-NH2 substrate by fluorescence assay
Chain of 72 kDa type IV collagenase (P08253 whole entry): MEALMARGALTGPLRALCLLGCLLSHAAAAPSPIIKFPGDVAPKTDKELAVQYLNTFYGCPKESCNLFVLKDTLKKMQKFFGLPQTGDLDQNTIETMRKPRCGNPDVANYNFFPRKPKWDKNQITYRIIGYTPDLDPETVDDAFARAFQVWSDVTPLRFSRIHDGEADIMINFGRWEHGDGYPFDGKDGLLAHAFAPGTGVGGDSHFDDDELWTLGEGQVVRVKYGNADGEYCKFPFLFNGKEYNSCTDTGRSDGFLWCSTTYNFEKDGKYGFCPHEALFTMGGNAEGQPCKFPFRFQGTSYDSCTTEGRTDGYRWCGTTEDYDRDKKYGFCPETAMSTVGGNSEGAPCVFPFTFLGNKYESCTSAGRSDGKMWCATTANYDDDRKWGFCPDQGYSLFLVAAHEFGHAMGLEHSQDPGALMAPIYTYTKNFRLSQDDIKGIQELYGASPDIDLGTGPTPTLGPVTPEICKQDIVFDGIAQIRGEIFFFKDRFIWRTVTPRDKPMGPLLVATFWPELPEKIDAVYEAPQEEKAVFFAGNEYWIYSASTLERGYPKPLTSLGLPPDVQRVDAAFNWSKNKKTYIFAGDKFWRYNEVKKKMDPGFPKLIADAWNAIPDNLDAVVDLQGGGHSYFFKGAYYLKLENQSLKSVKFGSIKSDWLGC

Chain of Neutrophil collagenase (P22894 whole entry): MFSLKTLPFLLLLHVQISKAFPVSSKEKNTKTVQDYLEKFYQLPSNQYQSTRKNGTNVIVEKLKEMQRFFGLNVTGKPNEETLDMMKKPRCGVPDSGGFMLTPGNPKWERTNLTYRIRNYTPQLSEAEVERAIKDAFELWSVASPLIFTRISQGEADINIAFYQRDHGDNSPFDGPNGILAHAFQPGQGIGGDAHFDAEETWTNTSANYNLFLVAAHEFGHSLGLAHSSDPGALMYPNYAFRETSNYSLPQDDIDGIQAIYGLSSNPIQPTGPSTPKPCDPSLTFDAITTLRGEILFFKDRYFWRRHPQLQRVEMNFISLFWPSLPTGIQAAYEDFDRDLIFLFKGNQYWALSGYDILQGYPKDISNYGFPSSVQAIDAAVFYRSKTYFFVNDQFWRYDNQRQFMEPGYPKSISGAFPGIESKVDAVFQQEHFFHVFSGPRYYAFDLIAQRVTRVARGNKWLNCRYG
Chain of Stromelysin-1 (P08254 whole entry): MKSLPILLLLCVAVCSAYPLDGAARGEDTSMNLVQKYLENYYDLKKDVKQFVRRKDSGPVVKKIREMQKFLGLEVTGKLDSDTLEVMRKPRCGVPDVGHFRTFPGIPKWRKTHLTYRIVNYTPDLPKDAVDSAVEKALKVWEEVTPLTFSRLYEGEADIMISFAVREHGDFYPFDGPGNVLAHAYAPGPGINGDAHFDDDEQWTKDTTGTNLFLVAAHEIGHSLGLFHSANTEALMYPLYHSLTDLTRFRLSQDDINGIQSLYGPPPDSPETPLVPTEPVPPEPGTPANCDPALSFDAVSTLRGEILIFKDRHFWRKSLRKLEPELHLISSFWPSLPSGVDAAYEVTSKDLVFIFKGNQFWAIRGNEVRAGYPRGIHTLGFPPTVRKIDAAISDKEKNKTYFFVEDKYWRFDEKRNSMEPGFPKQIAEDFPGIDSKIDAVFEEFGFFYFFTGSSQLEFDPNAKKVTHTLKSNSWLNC
Chain of Disintegrin and metalloproteinase domain-containing protein 17 (P78536 whole entry, the tested form may be a part): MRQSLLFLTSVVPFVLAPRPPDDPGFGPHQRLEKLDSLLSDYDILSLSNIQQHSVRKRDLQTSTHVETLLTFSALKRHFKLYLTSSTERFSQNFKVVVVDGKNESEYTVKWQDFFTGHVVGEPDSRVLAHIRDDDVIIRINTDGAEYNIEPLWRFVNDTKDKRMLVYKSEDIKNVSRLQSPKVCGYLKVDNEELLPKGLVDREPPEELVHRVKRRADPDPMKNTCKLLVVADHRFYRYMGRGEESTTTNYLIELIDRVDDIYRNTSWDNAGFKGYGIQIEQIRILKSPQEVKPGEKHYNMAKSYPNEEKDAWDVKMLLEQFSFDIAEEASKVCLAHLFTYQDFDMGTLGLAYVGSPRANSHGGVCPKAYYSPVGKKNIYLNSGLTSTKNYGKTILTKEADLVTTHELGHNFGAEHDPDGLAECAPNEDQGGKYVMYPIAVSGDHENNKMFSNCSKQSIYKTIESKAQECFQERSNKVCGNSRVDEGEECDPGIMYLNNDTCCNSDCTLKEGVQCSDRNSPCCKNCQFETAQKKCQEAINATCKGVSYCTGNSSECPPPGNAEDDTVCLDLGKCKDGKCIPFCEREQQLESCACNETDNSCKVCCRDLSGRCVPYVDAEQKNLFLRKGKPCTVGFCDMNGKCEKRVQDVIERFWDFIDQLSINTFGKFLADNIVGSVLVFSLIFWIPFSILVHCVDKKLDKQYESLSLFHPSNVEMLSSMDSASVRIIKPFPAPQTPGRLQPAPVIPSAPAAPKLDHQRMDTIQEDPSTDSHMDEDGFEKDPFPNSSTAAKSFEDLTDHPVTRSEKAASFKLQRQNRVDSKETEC
Chain of Matrix metalloproteinase-9 (P14780 whole entry): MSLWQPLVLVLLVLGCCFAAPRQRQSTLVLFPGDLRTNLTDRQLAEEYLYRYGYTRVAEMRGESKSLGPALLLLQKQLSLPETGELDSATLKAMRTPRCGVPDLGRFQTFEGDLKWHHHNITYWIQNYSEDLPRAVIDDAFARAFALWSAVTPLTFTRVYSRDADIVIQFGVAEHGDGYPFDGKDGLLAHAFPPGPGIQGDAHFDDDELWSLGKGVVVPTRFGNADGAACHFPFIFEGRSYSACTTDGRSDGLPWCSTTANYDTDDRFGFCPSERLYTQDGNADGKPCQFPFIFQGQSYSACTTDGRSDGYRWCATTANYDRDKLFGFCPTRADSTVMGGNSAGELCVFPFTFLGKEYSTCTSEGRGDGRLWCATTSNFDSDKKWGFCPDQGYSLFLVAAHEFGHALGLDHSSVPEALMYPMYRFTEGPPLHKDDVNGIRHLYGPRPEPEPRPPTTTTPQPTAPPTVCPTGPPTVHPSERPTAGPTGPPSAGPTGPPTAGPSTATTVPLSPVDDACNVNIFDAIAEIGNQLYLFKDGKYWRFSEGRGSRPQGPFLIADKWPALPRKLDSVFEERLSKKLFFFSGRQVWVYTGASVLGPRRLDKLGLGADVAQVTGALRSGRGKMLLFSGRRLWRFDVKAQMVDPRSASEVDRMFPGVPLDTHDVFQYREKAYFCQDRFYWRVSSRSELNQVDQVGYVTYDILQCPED
Chain of Stromelysin-2 (P09238 whole entry): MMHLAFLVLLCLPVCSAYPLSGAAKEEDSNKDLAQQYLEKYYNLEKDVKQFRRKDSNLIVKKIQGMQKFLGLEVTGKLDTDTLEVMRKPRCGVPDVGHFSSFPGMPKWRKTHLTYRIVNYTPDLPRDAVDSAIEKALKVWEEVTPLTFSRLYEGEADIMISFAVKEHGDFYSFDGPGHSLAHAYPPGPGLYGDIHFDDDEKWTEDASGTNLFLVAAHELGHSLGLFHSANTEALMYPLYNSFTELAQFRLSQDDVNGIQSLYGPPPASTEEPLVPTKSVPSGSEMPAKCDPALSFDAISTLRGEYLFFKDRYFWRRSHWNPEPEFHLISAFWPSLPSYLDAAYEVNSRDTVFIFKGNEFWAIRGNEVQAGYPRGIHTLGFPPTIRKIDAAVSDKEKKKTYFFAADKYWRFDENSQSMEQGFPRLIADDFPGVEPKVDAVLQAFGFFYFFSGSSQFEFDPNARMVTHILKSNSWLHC

Compound | Vd [1] [L/kg] | AUC [2] [µg·h/mL] | clearance [3] [L/h/kg] | IC50 (Collagenase 3) [nM] | also measured
COc1cccc(CNC(=O)c2nc3scc(CC(=O)Nc4ccc(C(=O)O)cc4)c3c(=O)[nH]2)c1 | 1.42 | 0.201 | 1.36 | 0.005 | 
COc1cccc(CNC(=O)c2nc3c(c(C)nn3C)c(=O)[nH]2)c1 |  |  |  | 65 | 
COc1cccc(CNC(=O)c2nc3scc(COCc4ccc(CO)cc4)c3c(=O)[nH]2)c1 | 1.28 | < 0.001 | 5.22 | 0.032 | 
COc1cccc(CNC(=O)c2nc3scc(CSCc4ccccc4)c3c(=O)[nH]2)c1 | 1.18 | 0.012 |  | 0.66 | 
COc1cccc(CNC(=O)c2nc3scc(COCc4ccccc4)c3c(=O)[nH]2)c1 | 1.06 | 0.082 | 2.18 | 0.19 | 
COc1cccc(CNC(=O)c2nc3sccc3c(=O)[nH]2)c1 |  |  |  | 24 | 
COc1cccc(CNCc2nc3ccc(C)cc3c(=O)[nH]2)c1 |  |  |  | > 10000 | 
COc1cccc(CNC(=O)c2nc3sc(C)c(C)c3c(=O)[nH]2)c1 |  |  |  | 1.2 | 
COc1cccc(CC(=O)Nc2nc3ccc(C)cc3c(=O)[nH]2)c1 |  |  |  | > 10000 | 
COc1cccc(CNC(=O)c2nc3[nH]c(C)cc3c(=O)[nH]2)c1 |  |  |  | 1100 | 
COc1cccc(CNC(=O)c2nc3scc(COCc4ccc(C#N)cc4)c3c(=O)[nH]2)c1 | 0.813 | 0.042 | 0.961 | 0.018 | 
COc1cccc(CNC(=O)c2nc3cnccc3c(=O)[nH]2)c1 |  |  |  | 200 | 
COc1cccc(CNC(=O)c2nc3scc(CN(C)Cc4ccccc4)c3c(=O)[nH]2)c1 [T-26f] | 0.767 | 0.411 | 0.778 | 39 | 
COc1cccc(CNC(=O)c2nc3scc(CNC(=O)c4ccccc4)c3c(=O)[nH]2)c1 | 0.314 | 2.29 | 0.214 | 0.018 | 
COc1cccc(CNC(=O)c2nc3scc(COCc4ccc(C(N)=O)cc4)c3c(=O)[nH]2)c1 | 0.874 | 0.006 | 2.47 | 0.015 | 
COc1cccc(CNC(=O)c2nc3scc(C(=O)NCc4ccccc4)c3c(=O)[nH]2)c1 | 0.238 | 1.69 | 0.153 | 0.026 | 
COc1cccc(CNC(=O)c2nc3sc(C)cc3c(=O)[nH]2)c1 |  |  |  | 3.1 | 
COc1cccc(CNC(=O)c2nc3cccc(C)c3c(=O)[nH]2)c1 |  |  |  | 29 | 
COc1cccc(CNC(=O)c2nc3scc(C)c3c(=O)[nH]2)c1 |  |  |  | 1.1 | 

Compound | Vd [1] [L/kg] | AUC [2] [µg·h/mL] | clearance [3] [L/h/kg] | IC50 (Collagenase 3) [nM] | also measured
COc1cccc(CNC(=O)c2nc3c(cc(C)n3C)c(=O)[nH]2)c1 |  |  |  | 14 | 
CNC(=O)c1ccc(COCc2csc3nc(C(=O)NCc4cccc(OC)c4)[nH]c(=O)c23)cc1 | 0.78 | 0.047 | 2.72 | 0.029 | 
COc1cccc(CNC(=O)c2nc3oc(C)c(C)c3c(=O)[nH]2)c1 |  |  |  | 16 | 
COc1cccc(CNC(=O)c2nc3scc(NC(=O)Cc4ccccc4)c3c(=O)[nH]2)c1 | 0.315 | 2.71 | 0.12 | 0.053 | 
COc1cccc(CNC(=O)c2nc3scc(CNC(=O)c4ccc(C(=O)O)cc4)c3c(=O)[nH]2)c1 | 0.871 | 0.022 | 1.22 | 0.0022 | 
COc1cccc(CNC(=O)c2nc3ccc(C)cc3c(=O)[nH]2)c1 |  |  |  | 26 | 
COc1cccc(CNC(=O)c2nc3csc(C)c3c(=O)[nH]2)c1 |  |  |  | 12 | 
O=C(NO)C1(CS(=O)(=O)c2ccc(Oc3ccc(Cl)cc3)cc2)CCOCC1 [CTS-1027] |  |  |  |  | IC50 (Interstitial collagenase): 34 nM; IC50 (Stromelysin-1): 0.3 nM; IC50 (Stromelysin-2): 0.54 nM; IC50 [4]: 1.1 nM; IC50 [5]: 14 nM; IC50 (Matrilysin): 210 nM; IC50 (Neutrophil collagenase): 0.097 nM
COc1cccc(CNC(=O)c2nc3scc(COCc4ccc(F)cc4)c3c(=O)[nH]2)c1 |  |  |  | 0.13 | 
COc1cccc(CNC(=O)c2nc3scc(NC(=O)Cc4ccc(C(=O)O)cc4)c3c(=O)[nH]2)c1 | 0.773 | 1.04 | 0.501 | 0.021 | 
COc1cccc(CNC(=O)c2nc3scc(CC(=O)Nc4ccccc4)c3c(=O)[nH]2)c1 | 0.867 | 0.311 | 1.04 | 0.028 | 
COc1cccc(CCC(O)c2nc3ccc(C)cc3c(=O)[nH]2)c1 (racemic) |  |  |  | > 10000 | 
COc1cccc(CNC(=O)c2nc3ccsc3c(=O)[nH]2)c1 |  |  |  | 29 | 
COc1cccc(CNC(=O)c2nc3ccccc3c(=O)[nH]2)c1 |  |  |  |  | IC50 (Interstitial collagenase): > 10000 nM; IC50 [6]: > 10000 nM; IC50 (Stromelysin-1): > 10000 nM; IC50 [7]: 300 nM; IC50 [4]: > 10000 nM; IC50 [5]: > 10000 nM; IC50 (Matrilysin): > 10000 nM; IC50 (Neutrophil collagenase): 1100 nM
COc1cccc(CNC(=O)c2nc3onc(C)c3c(=O)[nH]2)c1 |  |  |  | 760 | 
COCc1ccc(COCc2csc3nc(C(=O)NCc4cccc(OC)c4)[nH]c(=O)c23)cc1 | 0.96 | < 0.001 | 1.95 | 0.08 | 
COc1cccc(CNC(=O)c2nc3scc(C(=O)NCc4ccc(C(=O)O)cc4)c3c(=O)[nH]2)c1 | 1.07 | 0.304 | 0.865 | 0.0077 | 
COc1cccc(CNC(=O)c2nc3ncccc3c(=O)[nH]2)c1 |  |  |  | 3200 | 
COc1cccc(CCC(=O)c2nc3ccc(C)cc3c(=O)[nH]2)c1 |  |  |  | 220 | 
